Activity calls are given as the source filed them. The rule behind the calls is not given here.
Columns and labels:
Rattus norvegicus [1] = assay: Neurotoxicity in pilocarpine-induced status epilepticus Sprague-Dawley albino rat model assessed as minimal motor impairment at 30 mg/kg, ip after 2 hrs by rotarod test; type: toxicity, organism-based; design: dose 30 mg/kg, route intraperitoneal; conditions: in vivo
Summary of the method: (§1)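 Rat pilocarpine status epilepticus model: test carbamate given at 0 or 30 min after the first observed Racine stage 3 motor seizure, which marks SE onset. Neurotoxicity was scored within the same model.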

Mus musculus [2] = assay: Anticonvulsant activity in albino CF1 mouse assessed as protection against maximal electroshock-induced seizures at 100 mg/kg, ip after 0.5 hrs; type: functional, organism-based; design: dose 100 mg/kg
Summary of the method: (§2)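 Mice dosed ip at 30, 100 or 300 mg/kg, then tested 0.5 h and 4 h after administration in the MES or scMet test. Protection was recorded as animals protected over animals tested. Neurotoxicity was recorded as motor impairment or sedation, as animals affected over animals tested.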

Mus musculus [3] = assay: Neurotoxicity in albino CF1 mouse assessed as minimal motor impairment at 100 mg/kg, ip after 0.5 hrs by rotarod test; type: toxicity, organism-based; design: dose 100 mg/kg, route intraperitoneal; conditions: in vivo; summary of the method: as §2
Rattus norvegicus [4] = assay: Neurotoxicity in pilocarpine-induced status epilepticus Sprague-Dawley albino rat model assessed as minimal motor impairment at 30 mg/kg, ip after 0.5 hrs by rotarod test; type: toxicity, organism-based; design: dose 30 mg/kg, route intraperitoneal; conditions: in vivo; summary of the method: as §1
Rattus norvegicus [5] = assay: Anticonvulsant activity in Sprague-Dawley albino rat assessed as protection against maximal electroshock-induced seizures at 30 mg/kg, po after 15 mins; type: functional, organism-based; design: dose 30 mg/kg
Summary of the method: (§3)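 Rats dosed orally. Anti-MES protection was scored as animals protected over animals tested at each time after dosing. Neurotoxicity was scored as motor impairment or sedation, as animals affected over animals tested.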

Rattus norvegicus [6] = assay: Neurotoxicity in pilocarpine-induced status epilepticus Sprague-Dawley albino rat model assessed as minimal motor impairment at 30 mg/kg, ip after 0.25 hr by rotarod test; type: toxicity, organism-based; design: dose 30 mg/kg, route intraperitoneal; conditions: in vivo; summary of the method: as §1
Mus musculus [7] = assay: Anticonvulsant activity in ip dosed albino CF-1 mouse assessed as protection against 6 Hz psychomotor seizure; type: functional; conditions: albino CF-1, ip
Summary of the method: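 Quantitative testing: rats dosed orally or ip in MES and scMet tests, and mice dosed ip, including the 6 Hz (32 mA) psychomotor seizure test. ED50 and TD50 were reported in mg/kg with ranges in parentheses. Protective index was calculated as TD50/ED50.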

Mus musculus [8] = assay: Protective index, ratio of TD50 for ip dosed albino CF1 mouse by rotarod test to ED50 for ip dosed albino CF1 mouse by 6 Hz psychomotor seizure test; type: functional
Summary of the method: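 Protective index calculated as TD50/ED50, with TD50 and ED50 taken from the same species and dosing route.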

Rattus norvegicus [9] = assay: Neurotoxicity in pilocarpine-induced status epilepticus Sprague-Dawley albino rat model assessed as minimal motor impairment at 50 mg/kg, ip after 0.5 hrs by rotarod test; type: toxicity, organism-based; design: dose 50 mg/kg, route intraperitoneal; conditions: in vivo; summary of the method: as §1
Rattus norvegicus [10] = assay: Neurotoxicity in Sprague-Dawley albino rat assessed as minimal motor impairment at 30 mg/kg, po by rotarod test; type: toxicity, organism-based; design: dose 30 mg/kg, route oral; conditions: in vivo; summary of the method: as §3
Rattus norvegicus [11] = assay: Neurotoxicity in pilocarpine-induced status epilepticus Sprague-Dawley albino rat model assessed as minimal motor impairment at 300 mg/kg, ip after 0.5 hrs by rotarod test; type: toxicity, organism-based; design: dose 300 mg/kg, route intraperitoneal; conditions: in vivo; summary of the method: as §1
Rattus norvegicus [12] = assay: Neurotoxicity in pilocarpine-induced status epilepticus Sprague-Dawley albino rat model assessed as minimal motor impairment at 100 mg/kg, ip after 0.25 hr by rotarod test; type: toxicity, organism-based; design: dose 100 mg/kg, route intraperitoneal; conditions: in vivo
Mus musculus [13] = assay: Neurotoxicity in albino CF1 mouse assessed as minimal motor impairment at 30 mg/kg, ip after 4 hrs by rotarod test; type: toxicity, organism-based; design: dose 30 mg/kg, route intraperitoneal; conditions: in vivo; summary of the method: as §2
Rattus norvegicus [14] = assay: Neurotoxicity in pilocarpine-induced status epilepticus Sprague-Dawley albino rat model assessed as minimal motor impairment at 300 mg/kg, ip after 0.25 hr by rotarod test; type: toxicity, organism-based; design: dose 300 mg/kg, route intraperitoneal; conditions: in vivo; summary of the method: as §1
Rattus norvegicus [15] = assay: Neurotoxicity in pilocarpine-induced status epilepticus Sprague-Dawley albino rat model assessed as minimal motor impairment at 100 mg/kg, ip after 4 hrs by rotarod test; type: toxicity, organism-based; design: dose 100 mg/kg, route intraperitoneal; conditions: in vivo
Mus musculus [16] = assay: Anticonvulsant activity in albino CF1 mouse assessed as protection against subcutaneous metrazol-induced seizures at 30 mg/kg, ip after 0.5 hrs; type: functional, organism-based; design: dose 30 mg/kg; summary of the method: as §2
Mus musculus [17] = assay: Anticonvulsant activity in albino CF1 mouse assessed as protection against subcutaneous metrazol-induced seizures at 100 mg/kg, ip after 0.5 hrs; type: functional, organism-based; design: dose 100 mg/kg; summary of the method: as §2
Rattus norvegicus [18] = assay: Neurotoxicity in pilocarpine-induced status epilepticus Sprague-Dawley albino rat model assessed as minimal motor impairment at 100 mg/kg, ip after 1 hr by rotarod test; type: toxicity, organism-based; design: dose 100 mg/kg, route intraperitoneal; conditions: in vivo
Mus musculus [19] = assay: Anticonvulsant activity in albino CF1 mouse assessed as protection against subcutaneous metrazol-induced seizures at 30 mg/kg, ip after 4 hrs; type: functional, organism-based; design: dose 30 mg/kg; summary of the method: as §2
Rattus norvegicus [20] = assay: Neurotoxicity in pilocarpine-induced status epilepticus Sprague-Dawley albino rat model assessed as minimal motor impairment at 30 mg/kg, ip after 4 hrs by rotarod test; type: toxicity, organism-based; design: dose 30 mg/kg, route intraperitoneal; conditions: in vivo; summary of the method: as §1
Mus musculus [21] = assay: Neurotoxicity in albino CF1 mouse assessed as minimal motor impairment at 30 mg/kg, ip after 0.5 hrs by rotarod test; type: toxicity, organism-based; design: dose 30 mg/kg, route intraperitoneal; conditions: in vivo; summary of the method: as §2
Rattus norvegicus [22] = assay: Neurotoxicity in pilocarpine-induced status epilepticus Sprague-Dawley albino rat model assessed as minimal motor impairment at 30 mg/kg, ip after 1 hr by rotarod test; type: toxicity, organism-based; design: dose 30 mg/kg, route intraperitoneal; conditions: in vivo; summary of the method: as §1
Rattus norvegicus [23] = assay: Anticonvulsant activity in Sprague-Dawley albino rat assessed as protection against maximal electroshock-induced seizures at 30 mg/kg, po after 1 hr; type: functional, organism-based; design: dose 30 mg/kg; summary of the method: as §3
Mus musculus [24] = assay: Anticonvulsant activity in albino CF1 mouse assessed as protection against subcutaneous metrazol-induced seizures at 300 mg/kg, ip after 4 hrs; type: functional, organism-based; design: dose 300 mg/kg; summary of the method: as §2
Rattus norvegicus [25] = assay: Anticonvulsant activity in Sprague-Dawley albino rat assessed as protection against pilocarpine-induced status epilepticus at 65 mg/kg, ip; type: functional, organism-based; design: dose 65 mg/kg
Summary of the method: (§4)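 Pilocarpine status epilepticus model in rats. Number and severity of convulsive seizures were observed behaviourally.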

Rattus norvegicus [26] = assay: Neurotoxicity in pilocarpine-induced status epilepticus Sprague-Dawley albino rat model assessed as minimal motor impairment at 100 mg/kg, ip after 0.5 hrs by rotarod test; type: toxicity, organism-based; design: dose 100 mg/kg, route intraperitoneal; conditions: in vivo
Mus musculus [27] = assay: Anticonvulsant activity in albino CF1 mouse assessed as protection against maximal electroshock-induced seizures at 30 mg/kg, ip after 4 hrs; type: functional, organism-based; design: dose 30 mg/kg; summary of the method: as §2
Mus musculus [28] = assay: Anticonvulsant activity in albino CF1 mouse assessed as protection against maximal electroshock-induced seizures at 100 mg/kg, ip after 4 hrs; type: functional, organism-based; design: dose 100 mg/kg; summary of the method: as §2
Mus musculus [29] = assay: Neurotoxicity in albino CF1 mouse assessed as minimal motor impairment at 100 mg/kg, ip after 4 hrs by rotarod test; type: toxicity, organism-based; design: dose 100 mg/kg, route intraperitoneal; conditions: in vivo; summary of the method: as §2
Mus musculus [30] = assay: Anticonvulsant activity in albino CF1 mouse assessed as protection against maximal electroshock-induced seizures at 300 mg/kg, ip after 4 hrs; type: functional, organism-based; design: dose 300 mg/kg; summary of the method: as §2
Mus musculus [31] = assay: Anticonvulsant activity in albino CF1 mouse assessed as protection against maximal electroshock-induced seizures at 30 mg/kg, ip after 0.5 hrs; type: functional, organism-based; design: dose 30 mg/kg; summary of the method: as §2
Rattus norvegicus [32] = assay: Neurotoxicity in pilocarpine-induced status epilepticus Sprague-Dawley albino rat model assessed as minimal motor impairment at 160 mg/kg, ip after 0.5 hrs by rotarod test; type: toxicity, organism-based; design: dose 160 mg/kg, route intraperitoneal; conditions: in vivo
Rattus norvegicus [33] = assay: Anticonvulsant activity in Sprague-Dawley albino rat assessed as protection against maximal electroshock-induced seizures at 30 mg/kg, po after 30 mins; type: functional, organism-based; design: dose 30 mg/kg; summary of the method: as §3
Mus musculus [34] = assay: Anticonvulsant activity in albino CF1 mouse assessed as protection against subcutaneous metrazol-induced seizures at 100 mg/kg, ip after 4 hrs; type: functional, organism-based; design: dose 100 mg/kg; summary of the method: as §2
Rattus norvegicus [35] = assay: Neurotoxicity in pilocarpine-induced status epilepticus Sprague-Dawley albino rat model assessed as minimal motor impairment at 100 mg/kg, ip after 2 hrs by rotarod test; type: toxicity, organism-based; design: dose 100 mg/kg, route intraperitoneal; conditions: in vivo
Mus musculus [36] = assay: Neurotoxicity in albino CF1 mouse assessed as minimal motor impairment at 300 mg/kg, ip after 4 hrs by rotarod test; type: toxicity, organism-based; design: dose 300 mg/kg, route intraperitoneal; conditions: in vivo; summary of the method: as §2
Rattus norvegicus [37] = assay: Anticonvulsant activity in Sprague-Dawley albino rat assessed as protection against maximal electroshock-induced seizures at 30 mg/kg, po after 4 hrs; type: functional, organism-based; design: dose 30 mg/kg; summary of the method: as §3
Rattus norvegicus [38] = assay: Anticonvulsant activity in ip dosed Sprague-Dawley albino rat assessed as protection against pilocarpine-induced status epilepticus after 0.5 hrs; type: functional; summary of the method: as §4
Rattus norvegicus [39] = assay: Anticonvulsant activity in Sprague-Dawley albino rat assessed as protection against maximal electroshock-induced seizures at 30 mg/kg, po after 2 hrs; type: functional, organism-based; design: dose 30 mg/kg; summary of the method: as §3

CC(C)C(COC(N)=O)C(C)C
Activity (Rattus norvegicus [1]): Non-toxic
Activity (Mus musculus [2]): inactive
Activity (Mus musculus [3]): Non-toxic
Activity (Rattus norvegicus [4]): Non-toxic
Activity (Rattus norvegicus [5]): inactive
Activity (Rattus norvegicus [6]): Non-toxic
ED50 (Mus musculus [7]): 41 mg/kg
Ratio TD50/ED50 (Mus musculus [8]): 3.4
Activity (Rattus norvegicus [9]): Non-toxic
Activity (Rattus norvegicus [10]): Non-toxic
Activity (Rattus norvegicus [11]): Toxic
Activity (Rattus norvegicus [12]): Toxic
Activity (Mus musculus [13]): Non-toxic
Activity (Rattus norvegicus [14]): Toxic
Activity (Rattus norvegicus [15]): Non-toxic
Activity (Mus musculus [16]): inactive
Activity (Mus musculus [17]): inactive
Activity (Rattus norvegicus [18]): Non-toxic
Activity (Mus musculus [19]): inactive
Activity (Rattus norvegicus [20]): Non-toxic
Activity (Mus musculus [21]): Non-toxic
Activity (Rattus norvegicus [22]): Non-toxic
Activity (Rattus norvegicus [23]): inactive
Activity (Mus musculus [24]): inactive
Activity (Rattus norvegicus [25]): Active
Activity (Rattus norvegicus [26]): Toxic
Activity (Mus musculus [27]): inactive
Activity (Mus musculus [28]): inactive
Activity (Mus musculus [29]): Non-toxic
Activity (Mus musculus [30]): inactive
Activity (Mus musculus [31]): inactive
Activity (Rattus norvegicus [32]): Toxic
Activity (Rattus norvegicus [33]): inactive
Activity (Mus musculus [34]): inactive
Activity (Rattus norvegicus [35]): Non-toxic
Activity (Mus musculus [36]): Non-toxic
Activity (Rattus norvegicus [37]): inactive
ED50 (Rattus norvegicus [38]): 94 mg/kg
ED97 (Rattus norvegicus [38]): 184 mg/kg
Activity (Rattus norvegicus [39]): inactive
